Results: ChEMBL document CHEMBL1140556, “Design, structure-activity relationship, and pharmacokinetic profile of pyrazole-based indoline factor Xa inhibitors” (Bioorg Med Chem Lett, 2007)

Legend:
Coagulation factor X = Coagulation factor X (Homo sapiens, UniProt P00742); experiment: Inhibition of human factor 10a
Procedure, shortened: (§1)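 Ki values were measured against the purified human enzymes.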

Prothrombin = Prothrombin (Homo sapiens, UniProt P00734); experiment: Inhibition of human thrombin
Trypsin = Trypsin (Homo sapiens, UniProt P07477+P07478+P35030); experiment: Inhibition of human trypsin; type: protein assay; procedure, shortened: as §1
[1] = Clearance in dog at 0.5 mg/kg, iv and 0.2 mg/kg, po; type: ADME, organism-based, Canis lupus familiaris; details: in vivo
Procedure, shortened: (§2)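 Cassette (N-in-1) dosing, with compounds given together at 0.5 mg/kg iv and 0.2 mg/kg po; one animal per route (n = 1). Clearance, steady-state volume of distribution, oral half-life and oral bioavailability (F%) were derived from plasma levels.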

Canis familiaris = experiment: (§3) Volume of distribution at steady state in dog at 0.5 mg/kg, iv and 0.2 mg/kg, po; type: ADME, organism-based, Canis lupus familiaris; details: in vivo; procedure, shortened: as §2
Plasma = experiment: Anticoagulant potency in human plasma assessed as concentration required to double prothrombin time; type: functional
[2] = Apparent permeability across Caco-2 cells; type: ADME, cell-based; details: human
[3] = as §3; type: ADME, organism-based, Canis lupus familiaris; details: in vivo, read-out: Vdss; procedure, shortened: as §2
[4] = Half life in dog at 0.2 mg/kg, po; type: ADME, organism-based, Canis lupus familiaris; design: dose 0.2 mg/kg, route oral; details: in vivo; procedure, shortened: as §2
[5] = Oral bioavailability in dog at 0.2 mg/kg; type: ADME, organism-based, Canis lupus familiaris; details: in vivo; procedure, shortened: as §2

Coagulation factor X, sequence (P00742 41-179 limits assumed): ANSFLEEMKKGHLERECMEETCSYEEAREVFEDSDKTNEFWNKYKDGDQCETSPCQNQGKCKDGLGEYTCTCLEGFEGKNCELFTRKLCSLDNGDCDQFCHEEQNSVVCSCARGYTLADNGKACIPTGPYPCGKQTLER
Coagulation factor X, sequence (P00742 235-488 limits assumed): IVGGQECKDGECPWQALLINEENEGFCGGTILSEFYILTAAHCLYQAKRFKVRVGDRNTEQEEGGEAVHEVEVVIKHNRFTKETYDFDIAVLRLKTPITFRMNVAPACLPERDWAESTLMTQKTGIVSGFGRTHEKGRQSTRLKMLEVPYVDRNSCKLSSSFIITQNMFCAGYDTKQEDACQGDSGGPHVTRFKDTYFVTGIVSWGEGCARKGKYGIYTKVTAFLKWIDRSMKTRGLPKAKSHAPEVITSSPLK

| SMILES | Ki (Coagulation factor X) [µM] | Ki (Prothrombin) [µM] | Ki (Trypsin) [µM] | other results |
| --- | --- | --- | --- | --- |
| CN(C)Cc1nccn1-c1ccc(NC(=O)c2cc(C(F)(F)F)nn2-c2ccc3onc(N)c3c2)c(F)c1 [RAZAXABAN] | – | – | – | clearance [1]: 1.1 L/h/kg; Vdss (Canis familiaris): 3.4 L/kg |
| Nc1noc2ccc(-n3nc(C(F)(F)F)cc3C(=O)N3CCc4cc(-c5ccccc5CN5CCCC5)ccc43)cc12 | 0.0049 | 15 | > 40 | clearance [1]: 7.4 L/h/kg; Vd [3]: 20 L/kg |
| CN(C)CC(=O)N(C)c1ccc2c(c1)N(C(=O)c1cc(C(N)=O)nn1-c1ccc3onc(N)c3c1)CC2 | 0.35 | – | – | – |
| CS(=O)(=O)c1ccccc1-c1ccc2c(c1)C(O)CCN2C(=O)c1cc(C(F)(F)F)nn1-c1ccc2onc(N)c2c1 (racemic) | 1.4 | > 6.3 | > 4.2 | – |
| Nc1noc2ccc(-n3nc(C(F)(F)F)cc3C(=O)N3CCCCc4cc(-c5ccccc5S(N)(=O)=O)ccc43)cc12 | 3.4 | > 6.3 | > 4.2 | – |
| NC(=O)c1cc(C(=O)N2CCc3ccc(N4CCCCCC4=O)cc32)n(-c2ccc3onc(N)c3c2)n1 | 1.1 | – | – | – |
| NC(=O)c1cc(C(=O)N2CCc3cc(-c4ccccc4CN4CCCC4)ccc32)n(-c2ccc3onc(N)c3c2)n1 | 0.00063 | – | – | Activity (Plasma): 2.1 µM; Papp [2]: 7 nm/s; clearance [1]: 3.57 L/h/kg; Vd [3]: 6.2 L/kg |
| NC(=O)c1cc(C(=O)N2CCc3cc(-n4ccccc4=O)ccc32)n(-c2ccc3onc(N)c3c2)n1 | 0.0002 | – | – | Activity (Plasma): 1.9 µM; Papp [2]: 1 nm/s |
| CS(=O)(=O)c1ccccc1-c1ccc2c(c1)CCCN2C(=O)c1cc(C(F)(F)F)nn1-c1ccc2onc(N)c2c1 | 2 | > 6.3 | > 4.2 | – |
| CS(=O)(=O)c1ccccc1-c1ccc2c(c1)CCN2C(=O)c1cc(C(F)(F)F)nn1-c1ccc2onc(N)c2c1 | 0.0015 | > 21 | > 2.5 | Activity (Plasma): 26 µM |
| CN(C)Cc1nccn1-c1ccc2c(c1)CCN2C(=O)c1cc(C(N)=O)nn1-c1ccc2onc(N)c2c1 | 0.0022 | – | – | – |

More lines, main results first:

| Ki (Coagulation factor X) [µM] | Ki (Prothrombin) [µM] | Ki (Trypsin) [µM] | SMILES | other results |
| --- | --- | --- | --- | --- |
| 0.019 | 19.2 | – | CN(C)Cc1ccccc1-c1ccc2c(c1)CCN2C(=O)c1cc(C(F)(F)F)nn1-c1ccc2onc(N)c2c1 | – |
| 0.5 | > 21 | > 4.2 | CS(=O)(=O)c1ccccc1-c1ccc2c(c1)C(=O)CCN2C(=O)c1cc(C(F)(F)F)nn1-c1ccc2onc(N)c2c1 | – |
| 0.015 | – | – | NC(=O)c1cc(C(=O)N2CCc3cc(N4CCCCCC4=O)ccc32)n(-c2ccc3onc(N)c3c2)n1 | – |
| 0.001 | – | > 20 | CN(C)Cc1ccccc1-c1ccc2c(c1)CCN2C(=O)c1cc(C(N)=O)nn1-c1ccc2onc(N)c2c1 | Activity (Plasma): 3 µM; Papp [2]: 3 nm/s |
| 0.0069 | – | – | CN(Cc1nccn1-c1ccc2c(c1)CCN2C(=O)c1cc(C(N)=O)nn1-c1ccc2onc(N)c2c1)S(C)(=O)=O | – |
| 1.4 | – | – | CS(=O)(=O)c1ccccc1-c1ccc2c(c1)N(C(=O)c1cc(C(N)=O)nn1-c1ccc3onc(N)c3c1)CC2 | – |
| 0.0068 | – | – | CN(C)CC(=O)N(C)c1ccc2c(c1)CCN2C(=O)c1cc(C(N)=O)nn1-c1ccc2onc(N)c2c1 | – |
| 0.0027 | > 21 | > 2.5 | Nc1noc2ccc(-n3nc(C(F)(F)F)cc3C(=O)N3CCc4cc(-c5ccccc5S(N)(=O)=O)ccc43)cc12 | Activity (Plasma): 28 µM; clearance [1]: 0.63 L/h/kg; Vd [3]: 2 L/kg; half-life [4]: 4 h; bioavailability [5]: 66% |
| – | – | > 5.2 | CS(=O)(=O)c1ccccc1-c1ccc(NC(=O)c2cc(C(F)(F)F)nn2-c2ccc3onc(N)c3c2)c(F)c1 | – |
| 0.0048 | – | – | CC(=O)N(C)Cc1nccn1-c1ccc2c(c1)CCN2C(=O)c1cc(C(N)=O)nn1-c1ccc2onc(N)c2c1 | – |
| 0.00082 | > 20 | – | CS(=O)(=O)c1ccccc1-c1ccc2c(c1)CCN2C(=O)c1cc(C(N)=O)nn1-c1ccc2onc(N)c2c1 | Activity (Plasma): 41 µM |
| 0.071 | > 21 | – | CS(=O)(=O)c1ccccc1-c1ccc2c(c1)OCCN2C(=O)c1cc(C(F)(F)F)nn1-c1ccc2onc(N)c2c1 | – |
| 0.0024 | – | – | NC(=O)c1cc(C(=O)N2CCc3cc(N4CCCCC4=O)ccc32)n(-c2ccc3onc(N)c3c2)n1 | Activity (Plasma): 3.3 µM; Papp [2]: 1 nm/s; clearance [1]: 0.22 L/h/kg; Vd [3]: 0.2 L/kg; half-life [4]: 1.6 h; bioavailability [5]: 6% |
